Screening data deposited in PubChem BioAssay by several laboratories.
GalR3 antagonist = GalR3 antagonists in HEK293 cells, primary screen, cell-based, fluorescence readout. Galanin receptor type 3 (Homo sapiens), O60755. HEK293 GalR3-CNG cAMP membrane potential fluorescence; galR3 body fused to GalR1 C-terminus. inhibition, % at 3 µM. actives 0.44% (n = 360,000);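 active = inhibition above the screen-wide average plus 3 SD, cut at about 13% in these data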;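 note: forskolin and galanin both at EC90 stimulate the cells; cAMP rise reported by CNG channel membrane potential dye signal; 0% = forskolin plus galanin with DMSO and 100% = forskolin alone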
697 NFkB inh = inhibitors of PMA/ionomycin-induced NF-kB reporter, 697 cells, primary screen, B-cell NF-kB inhibitor project, cell-based, luminescence, uHTS. 697 B-cell NF-kB luciferase reporter, 16 h. inhibition, % at 4 µM. actives 0.33% (n = 330,000); in the data active = inhibition above about 35%
Jurkat NFkB inh = inhibitors of induced NF-kB luciferase reporter, primary screen, TCR NF-kB activation inhibitor project, cell-based, luminescence, uHTS; Jurkat, PMA/ionomycin-induced NF-kB luciferase reporter; inhibition, % at 4 µM; actives 0.53% (n = 330,000); in the data active = inhibition above about 50%
NR2E3 ag-1 = NR2E3 agonists in two-hybrid cells, primary screen, cell-based, luminescence, CHO-S, Gal4-NCOR/VP16-NR2E3; luciferase; inhibition of corepressor binding, % at 3.98 µM; Photoreceptor-specific nuclear receptor (Homo sapiens), Q9Y5X4; actives 0.35% (n = 360,000);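 active = inhibition above the mean of all tested compounds plus 3 SD, cut at about 70% in these data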;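 note: 0% = DMSO with NR2E3 transfected cells and 100% = cells lacking NR2E3 construct; higher means lower luciferase signal from less NR2E3 corepressor binding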
NR2E3 ag-2 = inhibitors of NR2E3-RetCOR corepressor binding, primary screen, NR2E3 agonist project, biochemical, TR-FRET, GST-NR2E3, biotin-RetCOR | Photoreceptor-specific nuclear receptor (Homo sapiens), Q9Y5X4 | 1536-well | inhibition of corepressor binding, % at 4.78 µM | actives 0.12% (n = 320,000);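 active = percent inhibition above the cutoff of mean plus 3 SD of all tested compounds, set per screening campaign, cut at about 20% in these data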;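 note: 0% = DMSO wells and 100% = biotin wells as full block of FRET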
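Material: NR2E3–RetCOR corepressor complex / Incubation: Compound–protein incubation for 5 h at 4 °C / Dosing: compound at 4.8 µM, single dose / Detection: time-resolved FRET / Benchmarks: high control biotin, low control 0.6% DMSO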
GASC-1 inh = inhibitors of GASC-1 histone demethylase, primary screen, biochemical, fluorescence, DELFIA europium | Lysine-specific demethylase 4C (Homo sapiens), Q9H3R0 | GST-JMJD2C(1-420) H3K9me3 demethylation | inhibition, % at 2.35 µM | actives 0.069% (n = 330,000) | AID 2099, 2009;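 active = more than half of a compound's replicate wells show inhibition beyond 50%, single wells judged on their own value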;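 note: signal counts dimethyl H3K9 product captured on neutravidin plate; 0% = median of DMSO wells and 100% = 0.3 times that DMSO median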
Target sequence (Q9H3R0 1-420 limits assumed): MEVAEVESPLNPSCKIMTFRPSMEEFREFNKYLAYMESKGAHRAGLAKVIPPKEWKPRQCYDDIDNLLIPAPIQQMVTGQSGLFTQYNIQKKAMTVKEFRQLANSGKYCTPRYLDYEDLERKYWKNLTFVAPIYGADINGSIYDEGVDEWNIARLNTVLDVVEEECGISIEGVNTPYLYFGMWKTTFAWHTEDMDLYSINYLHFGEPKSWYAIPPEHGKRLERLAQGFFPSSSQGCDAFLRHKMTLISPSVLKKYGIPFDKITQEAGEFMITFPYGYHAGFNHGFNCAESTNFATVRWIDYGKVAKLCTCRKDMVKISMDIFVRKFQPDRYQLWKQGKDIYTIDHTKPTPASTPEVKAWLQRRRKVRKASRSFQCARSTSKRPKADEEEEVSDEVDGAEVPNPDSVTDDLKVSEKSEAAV
Jurkat NFkB conf = PMA/ionomycin-induced NF-kB reporter inhibitors, Jurkat retest, confirmation, T-cell NF-kB inhibitor project, cell-based, luminescence, single concentration; shares compounds with Jurkat NFkB inh; Jurkat NF-kB luciferase, 16 h; inhibition, % at 4 µM; actives 27% (n = 2,700); AID 435020, 2010;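 active = inhibition reaching about 45% at 4 µM in either replicate, limit read from the data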;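 note: plate controls were PMA/ionomycin stimulated DMSO wells for no effect and unstimulated DMSO wells for full effect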
* marks the source's active call; other numbers are inactive results; x = no result shown. An excerpt weighted towards active compounds, which were near 1.5% of everything screened.

SMILES	GalR3 antagonist	697 NFkB inh	Jurkat NFkB inh	NR2E3 ag-1	NR2E3 ag-2	GASC-1 inh	Jurkat NFkB conf
Cc1ccnc(NS(=O)(=O)c2ccc3ccccc3c2)n1	x	11	-9	-7	1	4	x
O=C(Nc1ccc(Cl)c(Cl)c1)c1ccc(Cn2cc(Cl)cn2)cc1	-4	x	x	-109	x	-9	x
COc1cccc(NC(=O)C2CCN(S(=O)(=O)c3ccc4c(c3)CC(C)N4C(C)=O)CC2)c1 (stereo not drawn)	-9	4	6	-5	-3	-5	x
COC(=O)c1cc2c(c3c4cc(F)ccc4n(S(=O)(=O)c4ccccc4)c13)C(=O)N(Cc1ccc(C(F)(F)F)cc1)C2	-5	x	x	x	x	x	x
Cc1ccc(C(=O)CSC2=C(C#N)C(c3ccco3)C3=C(CCCC3=O)N2)cc1 (stereo not drawn)	0	-84	67*	-162	3	-6	44
CCn1c(SCC(=O)N2CCN(c3ccccc3F)CC2)nnc1-c1ccoc1C	-1	-35	6	-24	0	-14	x
CSc1nc2ccccc2cc1/C=C(\C#N)c1cccc(Cl)c1	-2	-34	54*	-29	6	0	3
COC(=O)C1(NC(=O)NC2CCCCC2)CCCCC1	-6	9	-7	-46	2	2	x
Cc1nn(-c2nc3ccccc3s2)c(N)c1-c1ccc(Cl)cc1	-3	-77	-60	-34	-1	-8	x
Cc1ccc2oc(NC3=NC4(CCCC4)C4=C(CCCC4=O)N3)nc2c1	-6	x	x	-41	x	x	x
NNc1ccc([N+](=O)[O-])c2[nH][nH]c(=O)c12	-2	x	x	-2	x	x	x
O=C(O)c1ccc2c3n(nc2c1)-c1ccc(Cl)cc1CO3	1	-22	59*	x	3	-2	10
O=C(Cn1nc(C(=O)O)c2ccccc2c1=O)Nc1cc(S(=O)(=O)N2CCCCC2)ccc1Cl	2	-6	-1	8	x	6	x
Cc1cc(C(=O)Nc2sc3c(c2C#N)CCCCC3)cs1	x	-179	-186	-140	-1	4	-105
CC(=O)CC(=O)Nc1ccc(Nc2ccccc2)cc1	-9	-20	-18	0	-4	7	x
CCSC1=C(C#N)C(c2ccc(C)s2)CC(=O)N1 (stereo not drawn)	-11	-16	-13	-5	2	-13	x
Cc1ccccc1S(=O)(=O)Nc1nc2ccccc2nc1N1CCc2ccccc2C1	-9	-135	-166	-47	3	-4	-90
CN(C)CCCNC(=O)C(=O)NCC1CCCO1 (stereo not drawn)	2	15	-11	22	0	3	x
CN(C)CC(CCC(CN(C)C)C(O)(c1ccccc1)c1ccccc1)C(O)(c1ccccc1)c1ccccc1 (stereo not drawn)	-5	11	65*	x	x	-30	15
CCCCN1/C(=C/c2ccc3ccccc3[n+]2CC)Sc2ccccc21	x	33	87*	80*	x	0	67*
CCOC(=O)c1ccccc1NC(=O)Cn1c(-c2nonc2N)nc2ccccc21	0	15	82*	-3	2	2	61*
O=C(N1CCN(c2ccccn2)CC1)N1c2ccccc2Sc2ccccc21	4	-30	68*	2	0	3	24
COC(=O)c1ccc(C(=O)NC2CCCc3c2cnn3-c2ccccc2F)nc1 (stereo not drawn)	-7	-44	56*	-31	-2	0	24
CCn1c2ccccc2c2cc(NC(=O)COc3ccccc3OC)ccc21	-10	-17	48	-37	-1	-1	x
